This passage reports IC50, inhibition and Ratio IC50 results from ChEMBL document CHEMBL2424539, “Identification, synthesis and evaluation of substituted benzofurazans as inhibitors of CREB-mediated gene transcription” (Bioorg Med Chem Lett, 2013).

A short description of assay [1]: (§1) Inhibition of CREB-KID/CBP-KIX domain interaction (unknown origin) after 20 hrs by luciferase reporter gene assay. The arrangement: species or system Homo sapiens. The essentials:
(§2)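 Split Renilla luciferase complementation assay: RLucC-KIX and KID-RLucN fusions mixed with graded compound concentrations at 4 °C for 20 h, then residual RLuc activity measured. Stocks in DMSO (one in DMF). IC50 in μM, mean ± SD of at least two independent experiments run in duplicate; top concentration 50 or 100 μM.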

Assay [2] in a line: Inhibition of Herpesvirus VP16-CREB (unknown origin)-mediated gene transcription in HEK293T cells by luciferase reporter gene assay. It is filed as cell-based. The note with it: HEK-293T. The essentials: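 HEK 293T cells cotransfected with VP16-CREB plus CRE-RLuc, treated with graded compound concentrations without forskolin stimulation, then lysed and RLuc activity read and normalized to protein (RLU/μg protein). IC50 in μM, mean ± SD of at least two independent experiments run in triplicate; top concentration 50 or 100 μM.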

Assay [3] is described as follows: Inhibition of CREB (unknown origin)-mediated gene transcription in HEK293T cells preincubated for 30 mins followed by forskolin addition measured after 5 hrs by luciferase reporter gene assay. Format: cell-based. The following applies: Homo sapiens, HEK-293T. The essentials:
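HEK 293T cells transfected with CRE-RLuc (RLuc driven by three tandem CRE copies), treated with graded compound concentrations for 30 min, then stimulated with forskolin (10 μM) for another 5 h. Cells lysed and RLuc activity read, normalized to protein (RLU/μg protein). Stocks in DMSO (one in DMF). IC50 in μM, mean ± SD of at least two independent experiments run in triplicate; top concentration 50 or 100 μM.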

For assay [4], the species on record is Homo sapiens. The assay is described as §1. Put shortly:
as §2

The subject of assay [5] is HEK-293T. The experiment in a line: Selectivity ratio of IC50 for Herpesvirus VP16-CREB (unknown origin)-mediated gene transcription in HEK293T cells to IC50 for CREB (unknown origin)-mediated gene transcription in HEK293T cells. It is filed as cell-based.
Assay [6] deals with HEK-293T. The experiment in a line: Selectivity ratio of IC50 for CREB (unknown origin)-mediated gene transcription in HEK293T cells to IC50 for CREB-KID/CBP-KIX domain interaction (unknown origin). It is filed as cell-based. The note with it: Homo sapiens.

Turning to `O=[N+]([O-])c1ccc(Sc2ccccn2)c2nonc12`, the IC50 in assay [1] was found to be 0.41 µM; in assay [2], 13.2 µM; in assay [3], 9.42 µM.
For `O=[N+]([O-])c1ccc(Sc2cccc[n+]2[O-])c2nonc12`, the IC50 is 0.36 µM in assay [1], 6.14 µM in assay [2] and 2.09 µM in assay [3]. For the same compound, the inhibition result in assay [4] is “Dose-dependent effect”. Besides, the Ratio IC50 in assay [5] amounted to 3.
As to `O=[N+]([O-])c1ccc(Nc2ccc(Cl)cc2)c2nonc12`, the IC50 was 7.14 µM in assay [1], greater than 100 µM in assay [2] and 13.7 µM in assay [3]. The Ratio IC50 in assay [6] turned out to be 2.
Take `O=[N+]([O-])c1ccc(CNc2ccc(Cl)cc2)c2nonc12`: the IC50 in assay [1] is 13.1 µM; in assay [3] it was greater than 50 µM.
`O=[N+]([O-])c1cc(NCc2cccc3nonc23)ccc1Cl`: the IC50 in assay [1] and in assay [3] was greater than 50 µM each time.
Regarding `Nc1ccc(Nc2ccc(Cl)cc2)c2nonc12`, the IC50 is 50 µM in assay [1], greater than 50 µM in assay [2] and 50 µM in assay [3].
Consider `O=C(Nc1ccc(Cl)cc1)c1ccc([N+](=O)[O-])c2nonc12`, for which the IC50 is 0.17 µM in assay [1] and greater than 50 µM in assay [3].
